# Compounds with a hit are over-represented: about 4.6% of the library has one in this group of screens.
# TAAR1 agonist: agonists of human TAAR1; CHO RD-HGA16 TAAR1, Fluo-8 calcium fluorescence; vehicle wells 0%, saturating PEA agonist 100%; activation, % at 3 µM; 360,000 compounds, 0.99% hits;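 active = activation above the mean activation of all test compounds in the run plus 3 SD, cut at about 38% in these data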
# Target sequence (Q96RJ0 whole entry, looked up): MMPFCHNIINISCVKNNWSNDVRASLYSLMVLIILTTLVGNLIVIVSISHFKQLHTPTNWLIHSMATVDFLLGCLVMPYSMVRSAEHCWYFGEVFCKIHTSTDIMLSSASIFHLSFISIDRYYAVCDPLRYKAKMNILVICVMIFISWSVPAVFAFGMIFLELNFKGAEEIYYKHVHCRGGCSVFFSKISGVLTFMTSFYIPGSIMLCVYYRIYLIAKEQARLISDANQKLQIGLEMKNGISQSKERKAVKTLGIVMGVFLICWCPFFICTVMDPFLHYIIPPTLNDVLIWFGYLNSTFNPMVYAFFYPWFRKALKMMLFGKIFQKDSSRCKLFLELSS
#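 Test system: RD-HGA16 (CHO) cells co-expressing Gα16 and hTAAR1; dosing: one-point dosing at 3 µM (nominal); timing: 17-24 h seeding, 75 min 37 °C dye, 30 min RT; signal: kinetic Fluo-8 calcium fluorescence; read-out basis: % activation relative to PEA EC100 response; controls: DMSO and PEA EC100; replicates: n 1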
# OX1R antag-1: antagonists of human orexin 1 receptor. inhibition, % at 5 µM. O43613. 330,000 compounds, 0.43% hits. AID 434989. CHO/OX1R cells, Fluo-8 calcium fluorescence, orexin A;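 active = inhibition above its plate's threshold, mean inhibition of all tested compounds on the plate plus 3 SD, cut at about 37% in these data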;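 also: 0% = orexin A challenge wells and 100% = SB-334867-A antagonist wells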
# OX1R antag-2: OX1R (human) antagonism; O43613; OX1R-expressing cells, FRET antagonist read-out; inhibition, % at 6.6 µM; 330,000 compounds, 1.8% hits; AID 485270; in the data active = inhibition mostly above about 38%, no sharp cut-off; inactive = mostly below about 40%;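 also: 0% = agonist challenge alone and 100% = reference antagonist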
# TAAR1 antagonist: antagonists of human TAAR1. Q96RJ0. CHO RD-HGA16 TAAR1, Fluo-8 calcium fluorescence, antagonist. inhibition, % at 3 µM. 360,000 compounds, 1.5% hits. AID 624466;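 active = inhibition above a per-plate cutoff, the mean inhibition of test compounds on that plate plus 3 SD, cut at about 49% in these data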;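 also: 0% = DMSO plus EC80 beta-PEA response and 100% = DMSO alone without agonist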
#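 Assay system: CHO-derived RD-HGA16 cells stably expressing human TAAR1 plus Gα16. Timing: 140 s kinetic read after compound, 140 s after agonist. Technique: kinetic Fluo-8 calcium fluorescence measurement. Measure: % inhibition of agonist calcium response.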
# CHO parental Ca: counter-screen: ATP calcium response change in parental CHO cells. parental CHO-K1, ATP-induced calcium, Fluo-8 fluorescence. inhibition, % at 5.6 µM. 330,000 compounds, 0.63% hits;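 active = inhibition above that plate's mean sample inhibition plus 3 SD, cut at about 26% in these data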;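 also: 0% = ATP-challenged DMSO wells and 100% = DMSO wells without ATP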
#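 test system = CHO parental line | reagent = ATP stimulus | measured by = intracellular calcium via Fluo-8 no-wash fluorescent dye | control set = ATP and no-ATP DMSO wells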
# GPR7 antagonist: human neuropeptides B/W receptor 1 antagonism; P48145; GPR7-expressing cells, fluorescence antagonist assay; inhibition, % at 4.4 µM; 290,000 compounds, 1.1% hits; AID 1861; in the data active = inhibition above about 16%, passing the limit was not always enough;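 also: cells stimulated with the agonist NPW; 0% = agonist with vehicle and 100% = vehicle without agonist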
# Target sequence (P48145 whole entry, looked up): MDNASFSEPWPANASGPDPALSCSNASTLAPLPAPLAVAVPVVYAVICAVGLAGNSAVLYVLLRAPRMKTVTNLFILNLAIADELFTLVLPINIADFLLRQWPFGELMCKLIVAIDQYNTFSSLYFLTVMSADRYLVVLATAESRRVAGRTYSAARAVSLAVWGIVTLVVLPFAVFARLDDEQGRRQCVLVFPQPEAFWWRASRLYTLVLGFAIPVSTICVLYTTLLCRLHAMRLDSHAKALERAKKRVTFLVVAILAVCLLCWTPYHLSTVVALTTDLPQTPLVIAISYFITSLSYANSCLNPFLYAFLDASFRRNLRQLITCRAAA
# Numbers without * were called inactive; nt = no result given.
SMILES,TAAR1 agonist,OX1R antag-1,OX1R antag-2,TAAR1 antagonist,CHO parental Ca,GPR7 antagonist
CNCC[C@H](Oc1cccc2ccccc12)c1cccs1,15.2,-9.5,13.8,11.3,-12.5,37.6*
O=[N+]([O-])c1ccc(N2CCCC2)nc1,0.8,-5.5,42.0*,-18.4,-15.4,-2.5
CC(=O)c1c(C)oc2ccc(N(C(C)=O)S(=O)(=O)c3ccc(F)cc3C)cc12,-0.4,-16.9,7.9,-12.0,-9.9,-23.0
Cc1ccccc1Nc1nc(N)nc(CSc2nc3ccccc3c(=O)n2C)n1,13.2,-28.3,2.2,59.3*,-15.8,0.3
Cc1ccc(NC(=O)c2ccc([N+](=O)[O-])o2)cc1C,4.1,-4.1,37.2,-1.6,-6.5,-17.3
O=C(Nc1cccc(-c2nnc(-c3ccco3)o2)c1)c1ccccc1,8.8,-34.7,33.8,35.5,-24.0,-4.4
c1ccc(-c2cn(-c3ccccc3)c3[n+]2CCS3)cc1,2.9,-2.2,23.7,17.9,10.5,-7.5
O=C(OCc1cc(=O)n2ccsc2n1)C1(c2ccccc2)CC1,1.6,nt,nt,-4.3,nt,nt
COC(=O)[C@]12C[C@H](CC(=O)N3CCCC3)C(=O)N(Cc3ccccc3)C1=C[C@H](C(C)C)O[C@@H]2C1CC1,0.3,nt,nt,-20.3,nt,nt
O=C(c1cc(-c2ccc(Cl)cc2)on1)N1CCc2ccccc2C1,39.1*,-7.7,37.5,2.5,2.4,-6.5
CC(=O)O[C@H]1C=C[C@@H](NC(=O)OC(C)(C)C)C1,0.2,nt,nt,-0.6,nt,nt
Cc1ccc(C(=O)N[C@H](C(=O)OCc2cc(=O)n3c(n2)sc2ccccc23)C(C)C)cc1,3.6,-16.7,20.9,38.0,-40.0,-12.8
CC(=O)c1cccc(NC(=O)c2ccc(-c3c(C)noc3C)c3ccoc23)c1,11.1,nt,nt,64.2*,nt,nt
Oc1ccc(Nc2nc3ccccc3nc2Nc2ccc(O)cc2)cc1,nt,7.5,23.4,nt,35.0*,6.0
O=C(COc1ccc(S(=O)(=O)N2CCOCC2)cc1)Nc1ccc(Br)cc1,11.2,-9.0,5.2,43.5,-8.8,nt
CSc1cccc(NC(=O)/C=C/c2ccc(Cl)cc2)c1,3.8,6.3,91.5*,45.0,-12.0,-14.9
OC(CNC1CCCc2ccccc21)COc1c(Cl)cccc1Cl (centres undefined),69.0*,-37.0,19.9,9.6,-18.4,3.4
COc1ccccc1NC(=O)OC[C@@H]1CSCCS(=O)(=O)N1,1.3,nt,nt,17.4,nt,nt
c1ccc(-c2nc3ccccc3[nH]2)nc1,1.4,-5.9,11.5,-10.7,-7.0,-2.9
O=C(O)C1C2C=CC(C2)C1C(=O)NCc1cccc(Cl)c1 (centres undefined),23.7,-8.9,6.6,-6.3,-10.2,-13.1
Cc1noc(C)c1NC(=O)N(C)C[C@@H]1OCc2cnnn2CCCC(=O)N([C@@H](C)CO)C[C@@H]1C,0.4,nt,nt,-16.8,nt,nt
CCOC(=O)c1cncc(C#CCO)c1,1.1,-23.3,7.7,-13.6,-11.2,-15.0
Cc1c(NC(=O)c2ccc3c(c2)OCO3)cccc1-c1nc2ccccc2o1,9.5,-4.7,51.9*,16.8,-25.4,9.3
COc1ccc(C(C(=O)NC2CCCC2)n2c(CSCCOc3ccccc3)nc3ccccc32)cc1 (centres undefined),0.9,nt,nt,-32.8,nt,nt
CCOC(=O)C1CCCN(C(=S)Nc2ccc(F)cc2)C1 (centres undefined),51.3*,-17.1,-6.0,29.6,-10.9,-2.3
SMILES,TAAR1 agonist,OX1R antag-1,OX1R antag-2,TAAR1 antagonist,CHO parental Ca,GPR7 antagonist
CCOC(=O)[C@@H]1CSCCS(=O)(=O)N1C(=O)[C@H](CCSC)NC(=O)OC(C)(C)C,0.2,nt,nt,-23.2,nt,nt
COc1cc(C(C)=O)ccc1OCC(=O)Nc1ccc(C)c(S(=O)(=O)N2CCCCCC2)c1,18.5,53.4*,29.0,76.6*,32.5*,nt
O=C1CC(N2CCN(S(=O)(=O)c3cccc(C(F)(F)F)c3)CC2)C(=O)N1Cc1ccccc1 (centres undefined),10.9,-7.7,16.3,14.3,-11.6,25.1*
COc1ccc(N=C2C(=O)N3CCCc4cccc2c43)cc1,6.2,-14.7,65.7*,-26.0,-11.0,-10.1
Cc1ccc(C)c(CC(=O)N2CCCCC2c2cc(C(=O)Nc3cccc(C#N)c3)no2)c1 (centres undefined),48.2*,nt,nt,44.0,nt,nt
CCOC(=O)N1CCN(C(=O)C[C@H]2C[C@@]3(C(=O)OC)C(=C[C@H](COCc4ccccc4)O[C@@H]3C)N(CCC3=CCCCC3)C2=O)CC1,-2.7,nt,nt,-16.3,nt,nt
CCOc1ncccc1C(=O)Nc1ccc2c(c1)OCO2,-1.8,-15.0,11.5,-30.6,-19.8,-4.3
COCC1CCCN(C(=O)c2cc(COc3ccc4ncccc4c3)on2)C1 (centres undefined),7.6,17.9,27.4,-17.4,54.1*,11.3
CN(C)C1=NC[C@H](Cc2ccccc2)N1CC1CCCCCC1,2.3,-20.6,9.3,23.6,-25.7,nt
O=C(c1ccc(Cn2c(=O)[nH]c3ccccc3c2=O)cc1)N1CCN(c2ccccn2)CC1,9.7,-18.5,13.7,41.8,-6.2,1.6
COC(=O)[C@@]12C[C@@H](CC(=O)NCC3CCCCC3)C(=O)N(Cc3cccc4ccccc34)C1=CCC(C)(C)C2,1.3,nt,nt,-24.8,nt,nt
CCCCc1c(-c2ccccc2OC)ncn1Cc1cccc(C)c1,-0.7,nt,nt,18.2,nt,nt
COc1ccccc1CCNC(=O)C(=O)NCC1OCCN1S(=O)(=O)c1ccc2c(c1)OCCO2 (centres undefined),39.2*,-2.0,31.0,0.2,-3.3,-7.5
CCOC(=O)C1(C)CCN1C(=O)c1ccc(F)c(Cl)c1 (centres undefined),3.3,nt,nt,-20.2,nt,nt
COc1ccc(C(=O)N2CCc3ccccc32)cc1,2.0,-26.7,16.9,-38.4,-4.1,16.5*
O=C(O)c1cccc(N2C(=O)c3ccc4c5c(ccc(c35)C2=O)C(=O)N(c2cccc(C(=O)O)c2)C4=O)c1,-1.1,-7.5,74.1*,-4.5,13.6,2.2
O=C(/C=C/c1ccccc1Cl)Nc1cccc(O)c1,29.4,-31.2,33.5,-1.5,-15.9,22.3*
Cn1ncc([N+](=O)[O-])c1C(=O)N/N=C/c1cccc([N+](=O)[O-])c1,6.0,-9.4,54.0*,-16.6,-4.4,-9.2
C(=NOCc1ccccc1)c1ccncc1,-0.1,nt,nt,-20.1,nt,nt
CCN(C(=O)CN1C(=O)c2ccc([N+](=O)[O-])cc2C1=O)C1CCCCC1,-0.3,-11.9,56.3*,3.8,-4.5,-5.0
O=C(N/N=C/c1cccnc1)c1ccc(NC(=O)c2ccccc2Cl)cc1,11.7,-4.5,21.0,50.4*,-7.0,7.6
